Results: ChEMBL document CHEMBL2331117 (J Med Chem, 2013)
pIC50: −log10 of the molar value. ≈ marks a conversion by molar mass, not a printed value.

Legend:
[1] = Inhibition of mTORC1-mediated phosphorylation of S6 at serine 240/244 in human PC3 cells after 3 hrs by ELISA; format: cell-based; details: PC-3, 3 h
[2] = Inhibition of mTORC1 (unknown origin)-mediated 4EBP1 phosphorylation after 120 mins by ELISA; parameters: species or system Homo sapiens
[3] = biological target: Phosphatidylinositol 4,5-bisphosphate 3-kinase catalytic subunit alpha isoform (Homo sapiens, UniProt P42336); assay: Inhibition of PI3Kalpha (unknown origin) using PIP2 as substrate after 2 hrs by luminescence assay
Sequence of Phosphatidylinositol 4,5-bisphosphate 3-kinase catalytic subunit alpha isoform (P42336 whole entry, canonical isoform): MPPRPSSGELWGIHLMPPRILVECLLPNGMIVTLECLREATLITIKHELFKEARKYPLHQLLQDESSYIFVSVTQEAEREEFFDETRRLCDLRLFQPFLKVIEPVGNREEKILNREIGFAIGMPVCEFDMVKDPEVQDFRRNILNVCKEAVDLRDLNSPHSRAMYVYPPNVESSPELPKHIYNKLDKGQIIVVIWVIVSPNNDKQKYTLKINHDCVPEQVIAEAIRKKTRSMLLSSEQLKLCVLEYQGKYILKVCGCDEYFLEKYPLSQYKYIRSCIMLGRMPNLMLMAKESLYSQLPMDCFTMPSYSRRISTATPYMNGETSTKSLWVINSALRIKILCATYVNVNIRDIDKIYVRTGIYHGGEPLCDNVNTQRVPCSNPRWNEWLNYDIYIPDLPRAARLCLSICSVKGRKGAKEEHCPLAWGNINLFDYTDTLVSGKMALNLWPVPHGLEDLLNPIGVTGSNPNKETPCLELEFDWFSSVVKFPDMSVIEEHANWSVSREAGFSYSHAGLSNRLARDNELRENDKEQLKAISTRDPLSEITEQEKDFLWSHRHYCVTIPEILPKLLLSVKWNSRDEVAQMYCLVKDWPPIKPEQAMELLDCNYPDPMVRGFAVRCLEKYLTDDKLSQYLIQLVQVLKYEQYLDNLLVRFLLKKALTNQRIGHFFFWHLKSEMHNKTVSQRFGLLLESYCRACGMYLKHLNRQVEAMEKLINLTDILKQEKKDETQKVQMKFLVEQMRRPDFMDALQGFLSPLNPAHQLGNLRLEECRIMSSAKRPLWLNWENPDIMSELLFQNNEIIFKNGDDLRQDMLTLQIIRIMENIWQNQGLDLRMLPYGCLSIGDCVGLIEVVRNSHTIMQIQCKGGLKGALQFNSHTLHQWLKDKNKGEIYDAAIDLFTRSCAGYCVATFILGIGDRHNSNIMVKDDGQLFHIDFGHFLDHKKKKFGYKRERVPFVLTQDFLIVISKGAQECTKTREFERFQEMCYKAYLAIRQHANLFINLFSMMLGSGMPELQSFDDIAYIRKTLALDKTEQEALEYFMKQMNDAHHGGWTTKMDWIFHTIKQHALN

[4] = Metabolic stability in mouse liver microsomes after 30 mins; format: ADME, Microsome; details: read-out: Stability
Homo sapiens = species on record: Homo sapiens; assay: Selectivity ratio of IC50 for PI3Kalpha (unknown origin) to IC50 for mTOR (unknown origin)
[5] = Apparent permeability across MDCK cells; format: ADME, cell-based, Canis lupus familiaris; details: dog
[6] = Kinetic solubility of the compound; format: physicochemical; details: read-out: Kinetic_solubility
[7] = Plasma concentration in mouse at 100 mg/kg, po after 1 hr; format: ADME, organism-based; parameters: dose 100 mg/kg, route oral
Cytochrome P450 2C8 = biological target: T1, Cytochrome P450 2C8 (Homo sapiens, UniProt P10632); assay: Inhibition of CYP2C8 (unknown origin); format: ADME
T1 sequence (P10632 whole entry): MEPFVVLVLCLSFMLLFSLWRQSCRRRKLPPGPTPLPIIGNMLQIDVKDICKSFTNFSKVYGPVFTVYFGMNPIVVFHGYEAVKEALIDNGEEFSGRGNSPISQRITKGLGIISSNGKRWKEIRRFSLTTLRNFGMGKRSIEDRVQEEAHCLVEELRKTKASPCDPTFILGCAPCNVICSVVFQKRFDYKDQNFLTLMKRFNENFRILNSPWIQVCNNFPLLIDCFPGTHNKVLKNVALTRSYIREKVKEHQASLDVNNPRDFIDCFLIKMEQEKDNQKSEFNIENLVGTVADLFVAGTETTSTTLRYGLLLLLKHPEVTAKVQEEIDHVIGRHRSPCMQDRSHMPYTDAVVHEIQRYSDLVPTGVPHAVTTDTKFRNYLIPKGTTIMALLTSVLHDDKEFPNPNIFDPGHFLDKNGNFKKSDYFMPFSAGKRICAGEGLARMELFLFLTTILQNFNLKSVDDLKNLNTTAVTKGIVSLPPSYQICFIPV

Cytochrome P450 3A4 = Cytochrome P450 3A4 (Homo sapiens, UniProt P08684); assay: Inhibition of CYP3A4 (unknown origin); format: ADME
Sequence of Cytochrome P450 3A4 (P08684 whole entry): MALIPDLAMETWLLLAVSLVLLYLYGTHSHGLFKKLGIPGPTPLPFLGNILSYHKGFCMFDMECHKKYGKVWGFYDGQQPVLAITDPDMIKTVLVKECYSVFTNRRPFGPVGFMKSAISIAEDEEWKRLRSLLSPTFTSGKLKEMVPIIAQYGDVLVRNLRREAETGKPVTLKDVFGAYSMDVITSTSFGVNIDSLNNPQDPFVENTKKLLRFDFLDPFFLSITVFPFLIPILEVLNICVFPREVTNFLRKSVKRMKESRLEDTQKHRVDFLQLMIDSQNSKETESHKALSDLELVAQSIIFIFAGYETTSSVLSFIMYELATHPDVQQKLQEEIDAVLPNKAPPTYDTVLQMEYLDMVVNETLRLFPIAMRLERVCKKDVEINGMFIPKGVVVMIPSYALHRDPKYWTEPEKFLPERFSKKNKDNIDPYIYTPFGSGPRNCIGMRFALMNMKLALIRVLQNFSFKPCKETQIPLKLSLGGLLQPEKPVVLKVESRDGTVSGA

Cytochrome P450 2C9 = Cytochrome P450 2C9 (Homo sapiens, UniProt P11712); assay: Inhibition of CYP2C9 (unknown origin); format: ADME
Sequence of Cytochrome P450 2C9 (P11712 whole entry): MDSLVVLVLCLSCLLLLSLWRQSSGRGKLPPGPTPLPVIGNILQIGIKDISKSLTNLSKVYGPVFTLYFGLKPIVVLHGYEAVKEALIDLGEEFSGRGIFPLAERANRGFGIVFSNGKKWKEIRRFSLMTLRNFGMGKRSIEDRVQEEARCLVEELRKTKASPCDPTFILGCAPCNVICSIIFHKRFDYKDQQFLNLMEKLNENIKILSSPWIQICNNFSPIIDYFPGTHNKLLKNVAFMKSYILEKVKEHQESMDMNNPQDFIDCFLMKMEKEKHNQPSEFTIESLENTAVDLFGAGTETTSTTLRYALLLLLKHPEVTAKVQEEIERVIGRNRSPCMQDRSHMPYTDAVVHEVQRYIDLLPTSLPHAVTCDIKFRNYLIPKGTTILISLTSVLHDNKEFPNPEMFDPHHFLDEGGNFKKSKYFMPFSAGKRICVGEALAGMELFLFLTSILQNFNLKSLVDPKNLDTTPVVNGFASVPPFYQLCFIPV

Cytochrome P450 2D6 = Cytochrome P450 2D6 (Homo sapiens, UniProt P10635); assay: Inhibition of CYP2D6 (unknown origin); format: ADME
Sequence of Cytochrome P450 2D6 (P10635 whole entry): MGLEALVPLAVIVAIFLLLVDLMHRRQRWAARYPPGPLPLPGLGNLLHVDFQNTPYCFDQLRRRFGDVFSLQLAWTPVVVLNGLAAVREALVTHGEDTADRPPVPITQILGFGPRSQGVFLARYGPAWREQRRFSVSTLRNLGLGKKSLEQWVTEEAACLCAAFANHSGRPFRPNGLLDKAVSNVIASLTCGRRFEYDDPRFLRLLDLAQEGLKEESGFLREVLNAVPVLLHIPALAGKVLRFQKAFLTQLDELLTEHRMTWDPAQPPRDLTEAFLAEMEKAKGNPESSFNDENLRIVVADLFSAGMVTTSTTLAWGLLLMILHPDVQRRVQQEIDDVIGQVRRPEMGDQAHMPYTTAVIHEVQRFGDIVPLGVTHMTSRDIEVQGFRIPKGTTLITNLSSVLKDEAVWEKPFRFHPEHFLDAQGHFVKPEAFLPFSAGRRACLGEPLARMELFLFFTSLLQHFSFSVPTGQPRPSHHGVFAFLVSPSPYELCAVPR

[8] = Plasma concentration in mouse at 100 mg/kg, po after 4 hrs; format: ADME, organism-based; parameters: dose 100 mg/kg, route oral
[9] = Inhibition of mTORC2-mediated phosphorylation of AKT at serine 473 in human PC3 cells after 2 hrs and 50 mins by ELISA; format: cell-based; details: PC-3
In short: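 Compound in 0.3% DMSO was added for 2 h 50 min, followed by 10 min stimulation with 20 ng/mL EGF. After formaldehyde fixation, pAKT (S473) and total AKT were detected by chemiluminescent cell ELISA. IC50 came from pAKT normalized to total AKT, relative to DMSO control. Mean, n ≥ 2.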

pIC50 [1] | pIC50 [2] | pIC50 [3] | remaining at 0.5 h [4] | Ratio IC50 (Homo sapiens) | Papp [5] | solubility kinetic [6] | concentration at 1 h [7] | INH (Cytochrome P450 2C8) | INH (Cytochrome P450 3A4) | INH (Cytochrome P450 2C9) | INH (Cytochrome P450 2D6) | concentration at 4 h [8] | pIC50 [9] | Structure (SMILES)
6.17 | 8.46 | 6.59 | 60% |  |  |  |  |  |  |  |  |  |  | O=C(c1ccc(C(=O)C(F)(F)F)cc1)N1CCOc2ccc(-c3ccc4cn[nH]c4c3)cc2C1
6.30 | 8.37 | 6.86 | 23% |  |  |  |  |  |  |  |  |  |  | O=C(c1ccc(C(=O)C(F)(F)F)cc1)N1CCOc2ccc(-c3ccc4[nH]ncc4c3)cc2C1
6.14 | 7.53 | 5.98 | 3% |  |  |  |  |  |  |  |  |  |  | O=C(c1ccc(C(=O)C(F)(F)F)cc1)N1CCOc2ccc(-c3cn[nH]c3)cc2C1
 | 7.02 | 6.40 |  | 4 | 1.69 ×10⁻⁶ cm/s | 40.1 µM (≈ 19.1 µg/mL) |  |  |  |  |  |  |  | O=C(c1ccc(C(=O)C(F)(F)F)cc1)N1CCOc2ccc(-c3cnc4ccccc4c3)cc2C1
6.82 | 8.64 | 7.05 | 49% |  | 0.98 ×10⁻⁶ cm/s | < 1 µM | 1500 nM | 6.2 µM | 2.3 µM | 0.8 µM | 4 µM | 400 nM |  | O=C(c1ccc(C(=O)C(F)(F)F)cc1)N1CCOc2ccc(-c3ccc4nc[nH]c4c3)cc2C1
6.35 | 8.46 | 5.96 | 64% |  | 4.2 ×10⁻⁶ cm/s |  |  | 1.6 µM | 2.8 µM | 1.1 µM | 2.3 µM |  | 6.09 | CNS(=O)(=O)c1ccc(C(=O)N2CCOc3ccc(-c4ccc5nc[nH]c5c4)cc3C2)cc1
6.82 | 8.54 | < 5.52 | 59% |  |  |  |  | 3.1 µM | 2.6 µM | 2.2 µM | 11.5 µM |  | 6.56 | CCc1c(C(=O)N2CCOc3ccc(-c4ccc5nc[nH]c5c4)cc3C2)ccc(S(C)(=O)=O)c1F
6.46 | 8.28 | 6.16 | 45% |  |  |  |  | 3.4 µM | 3 µM | 4.2 µM | 9.2 µM |  | 6.34 | CS(=O)(=O)c1ccc(C(=O)N2CCOc3ccc(-c4ccc5nc[nH]c5c4)cc3C2)c(Br)c1
 | < 5.00 | < 5.00 |  |  |  |  |  |  |  |  |  |  |  | c1ccc2ncc(-c3ccc4c(c3)CNCCO4)cc2c1
6.47 | 7.63 | 6.15 | 58% |  |  |  |  | 5.4 µM | 3.5 µM | 9 µM | 9.2 µM |  | 5.97 | CS(=O)(=O)c1ccc(C(=O)N2CCOc3ccc(-c4ccc5nc[nH]c5c4)cc3C2)c(Cl)c1
6.48 | 8.85 | 5.63 | 94% |  |  |  |  | 3.4 µM | 3.4 µM | 6.4 µM | 9.6 µM |  | 6.36 | Cc1c(C(=O)N2CCOc3ccc(-c4ccc5nc[nH]c5c4)cc3C2)ccc(S(C)(=O)=O)c1F
 | 6.70 | 5.50 |  |  |  |  |  |  |  |  |  |  |  | O=C(c1ccccc1)N1CCOc2ccc(-c3cnc4ccccc4c3)cc2C1
 | 6.94 | 6.62 |  |  |  |  |  |  |  |  |  |  |  | CC(=O)Nc1cccc(-c2ccc3c(c2)CN(C(=O)c2ccc(C(=O)C(F)(F)F)cc2)CCO3)c1
6.63 | 8.28 | < 5.52 | 50% |  |  |  |  | 5.6 µM | 2 µM | 5.4 µM | > 20 µM |  | 6.16 | CCc1cc(S(C)(=O)=O)ccc1C(=O)N1CCOc2ccc(-c3ccc4nc[nH]c4c3)cc2C1
6.47 | 8.36 | 6.17 | 82% |  |  |  | 7800 nM | > 20 µM | 3.8 µM | 3 µM | 8.1 µM | 1000 nM | 6.09 | CS(=O)(=O)c1ccc(C(=O)N2CCOc3ccc(-c4ccc5nc[nH]c5c4)cc3C2)cc1
5.93 | 7.89 | 5.54 | 100% |  |  |  |  | > 20 µM | > 20 µM | 18.8 µM | > 20 µM |  | 5.71 | CS(=O)(=O)c1ccc(C(=O)N2CCOc3ccc(-c4ccc(N)nc4)cc3C2)cc1
 | 6.69 | < 5.52 |  |  |  |  |  |  |  |  |  |  |  | CCNc1cc(S(C)(=O)=O)ccc1C(=O)N1CCOc2ccc(-c3ccc4nc[nH]c4c3)cc2C1
 | < 5.00 | < 5.00 |  |  |  |  |  |  |  |  |  |  |  | O=C(c1ccc(C(=O)C(F)(F)F)cc1)N1CCOc2ccccc2C1
 | 7.14 | 5.95 |  |  |  |  |  |  |  |  |  |  |  | O=C(c1ccc(C(=O)C(F)(F)F)cc1)N1CCOc2ccc(-c3cccnc3)cc2C1
6.37 | 8.24 | < 5.52 | 51% |  |  |  |  | 5.4 µM | 4.1 µM | 2.9 µM | 9.3 µM |  | 6.00 | Cc1cc(S(C)(=O)=O)ccc1C(=O)N1CCOc2ccc(-c3ccc4nc[nH]c4c3)cc2C1
 | 7.13 | 5.83 |  |  |  |  |  |  |  |  |  |  |  | O=C(c1ccc(C(=O)C(F)(F)F)cc1)N1CCOc2ccc(-c3ccc4ccccc4c3)cc2C1
 | 6.47 | 5.61 |  |  |  |  |  |  |  |  |  |  |  | CC(=O)c1ccc(C(=O)N2CCOc3ccc(-c4ccc5cnn(C)c5c4)cc3C2)cc1
 | 7.85 | 5.74 |  |  |  |  |  |  |  |  |  |  |  | CC(=O)c1ccc(C(=O)N2CCOc3ccc(-c4ccc5cn[nH]c5c4)cc3C2)cc1
6.62 | 9.30 | 7.05 | 50% |  |  |  | 1000 nM |  |  |  |  | 200 nM |  | Cc1nc2ccc(-c3ccc4c(c3)CN(C(=O)c3ccc(C(=O)C(F)(F)F)cc3)CCO4)cc2[nH]1
6.51 | 8.46 | 5.96 | 74% |  |  |  |  | 3.6 µM | 1.9 µM | 1.6 µM | 3.1 µM |  | 6.17 | O=C(c1ccc(C(F)(F)F)cc1)N1CCOc2ccc(-c3ccc4nc[nH]c4c3)cc2C1
5.93 | 7.55 | < 5.52 | 87% |  |  |  |  |  |  |  |  |  | 5.48 | CCCc1cc(S(C)(=O)=O)ccc1C(=O)N1CCOc2ccc(-c3ccc4nc[nH]c4c3)cc2C1
6.23 | 8.18 | 6.34 | 68% |  |  |  |  |  |  |  |  |  | 5.91 | Cc1cc(C(=O)N2CCOc3ccc(-c4ccc5nc[nH]c5c4)cc3C2)ccc1S(C)(=O)=O
 | 6.92 | 5.64 |  |  |  |  |  |  |  |  |  |  |  | O=C(c1ccc(C(=O)C(F)(F)F)cc1)N1CCOc2ccc(-c3ccccc3)cc2C1
6.46 | 8.44 | 5.66 | 72% |  |  |  |  | 5 µM | 2.2 µM | 1.7 µM | 3.3 µM |  | 5.97 | CCS(=O)(=O)c1ccc(C(=O)N2CCOc3ccc(-c4ccc5nc[nH]c5c4)cc3C2)cc1
5.74 | 8.54 | 6.12 | 64% |  | 4.2 ×10⁻⁶ cm/s |  |  | 13.9 µM | 6.3 µM | 1.3 µM | 4.3 µM |  | 5.78 | NS(=O)(=O)c1ccc(C(=O)N2CCOc3ccc(-c4ccc5nc[nH]c5c4)cc3C2)cc1
